Legend:
[1] = folding enthalpy; higher = less favourable; fluorescence melt of hairpins on a sequencing array, two-state fit; conditions: sodium 0.088 M
Procedure, shortened: (§1)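 Melting temperature and folding enthalpy were obtained by bootstrapped two-state fitting. Fits used Cy3 fluorescence of library hairpins with annealed Cy3 and quencher oligos on a sequenced MiSeq flow cell, imaged in 50 mM Na-HEPES pH 8.0, 25 mM NaCl in 2.5 °C steps up to 60 °C and normalised to pre-quench Cy3 and control constructs. Four replicates were combined by inverse-variance weighting, and fitted temperatures were raised by 9.35 °C to match UV melts.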

[2] = melting temperature; fluorescence melt of hairpins on a sequencing array, two-state fit, raised by 9.35 °C to match UV melts; conditions: sodium 0.088 M
Procedure, shortened: as §1

Sequence | folding enthalpy [1] [kcal/mol] | Tm [2] [°C]
GGCCGGGGAAACTCGGCC (((((.(....).))))) | -40 | 68.4
GAACACGAAAGTGGCTTC ((((((....)))..))) | -23 | 45.4
GTTCACGAAAGTGCGAAC ((((((....)))..))) | -10.7 | 31.6
GTTTTTCGAAAGAACAAC (((.(((....))).))) | -17.8 | 34.3
GGGCAGGGAAACCCGCCC ((((.((....)).)))) | -38.2 | 60
GATCTGCTACCAGATC ((((((....)))))) | -37.4 | 48.8
GAGCCGGGAAACCGACCC (.(.(((....))).).) | -13.9 | 30.1
GCTGATCCGAAAGGAAGC (((..(((....)))))) | -18 | 39
GGCCACGAAAGTGGCGCC ((((((....)))..))) | -7.19 | 65.5
GGGGCAGGAAACCACCCC ((((..(....)..)))) | -28.6 | 36.6
GCCGAGCGAAAGCTGGC (((.(((....)))))) | -25.1 | 68.6
GGGAGCGAAAGCTTTCCC ((((((....)))..))) | -16.3 | 40.4
CGGTCGGAAACGAGACCG ((((((....)))..))) | -38.6 | 49.9
GGGCCGCGAAAGCGTCCC (((.(((....))).))) | -20.4 | 65.8
GATCTAAGTATAGATC ((((((....)))))) | -27.7 | 37.9
GCGCTGCGAAAGCCCCGC (((..((....))..))) | -22.5 | 41.5
GGAGCAGGAAACTGCTTC (.(((((....))))).) | -26.4 | 51.7
GTGGGCGAAAGCCACCAC ((((((....)))..))) | -12.7 | 47.2
GTGTCCGAAAGGACGCAC ((((((....)))..))) | -10.4 | 57.8
GCGATAACTCGC ((((....)))) | -21.1 | 45.9
GATCGGATGACCGATC ((((((....)))))) | -29.8 | 55.8
GCCAAGCGAAAGCTAGGC (((.(((....))).))) | -40.1 | 60.4
GCATCGCGAAAGCGCTGC (((.(((....))).))) | -42 | 56

Sequence | folding enthalpy [1] [kcal/mol] | Tm [2] [°C]
GGCTCGGGAAACCAAGCC ((((.((....)).)))) | -35.3 | 48.8
GGCAAACGAAAGTTAGCC (((.(((....))).))) | -25.1 | 54.9
GGCGGTCCGAAAGGAGCC (((..(((....)))))) | -17.7 | 46.6
GATCTTTCGAAGATC ((((((...)))))) | -28.7 | 40.7
GCAGTGCGAAAGCCATGC (((..((....))..))) | -16.4 | 51.1
GGTCAAGAAATTGACC ((((((....)))))) | -41.4 | 52.7
GTTTCCGAAAGGATGAAC ((((((....)))..))) | -8.12 | 25.8
GCACACGAAAGTGATGC ((((((....))).))) | -33.1 | 54.5
GCCAAAGGAAACTTCGGC (((.(((....))).))) | -24 | 39.6
GATCCGATCGCGGATC ((((((....)))))) | -37.9 | 56
GCACCGCGAAAGCGATGC (((.(((....))).))) | -43.6 | 57.4
GGTATAGGAAACTATATC (.(((((....))))).) | -17.1 | 31.2
GATCTGGAGACAGATC ((((((....)))))) | -33.9 | 52
CGATCACGGAAACGTTCG (((..(((....)))))) | -17.2 | 35.5
GATCATTTAAATGATC ((((((....)))))) | -46.3 | 48.4
GGAAACGAAAGTTCTCC ((((((....))).))) | -16.8 | 35.8
GATCGATTTCTCGATC ((((((....)))))) | -36.4 | 52.5
GCGGCCAACCGC ((((....)))) | -21.6 | 56.2
GTAGGCGCGAAAGCGTAC (((..(((....)))))) | -9.85 | 34.9
GGGTGGCGAAAGCCTCCC (((.(((....))).))) | -28 | 66.2
GGAACCGAAAGGTGATCC ((((((....)))..))) | -14 | 42.8
GCGGTTTCCCGC ((((....)))) | -25 | 56.2
GGCATCGAAAGATCAGCC ((((((....)))..))) | -25 | 39.2

Sequence | folding enthalpy [1] [kcal/mol] | Tm [2] [°C]
GATCAGGATTCTGATC ((((((....)))))) | -38.6 | 49.8
GATCAGGGTCCTGATC ((((((....)))))) | -37.9 | 52.7
GCGTTGCAACGC ((((....)))) | -33.5 | 59
GGGCTGGGAAACCGGCCC ((((.((....)).)))) | -29.2 | 67.2
GCGTCGCGAAAGCTTCGC (((..((....))..))) | -19.7 | 53.5
GGTTGAGGAAACTTAACC ((((.((....)).)))) | -31.9 | 39.8
GGCAAGGCGAAAGCCGCC (((..(((....)))))) | -13.6 | 59.6
GGGCGCCGAAAGGCCCCC (((.(((....))).))) | -14 | 65.5
GTATTTGGAAACAAGTAC (((.(((....))).))) | -20.6 | 35.7
GTGAATGGAAACATTCAC (((((((....))))))) | -45.6 | 56.9
GCCAACGAAAGTTCAGGC ((((((....)))..))) | -28.2 | 40.7
GATCTTACCGAAGATC ((((((....)))))) | -33 | 42.9
GCGGCACTCCGC ((((....)))) | -25.8 | 57.5
GATAGCGGAAACGTTGTC ((.(.((....)).).)) | -16.1 | 27.5
GGAAGCACGAAAGTGTCC (((..(((....)))))) | -13.1 | 31.5
GCTCGGCGAAAGCGGGGC ((.(.((....)).).)) | -20.6 | 61.1
GATGAACGAAAGTTAATC (((.(((....))).))) | -23.7 | 38.6
GGTTGAGGAAACTCAGCC ((.((((....)))).)) | -33.4 | 50
GAACACCCGAAAGGGTTC (((..(((....)))))) | -8.81 | 30.7
GATCGCCCACGCGATC ((((((....)))))) | -35 | 68.1
CGTCCGGAAACGGGTACG ((((((....)))..))) | -25 | 42.4
GTCAGCGGAAACGCCAAC ((..(((....)))..)) | -7.36 | 21.8
GTGGTTGGAAACGATCAC (((.(.(....).).))) | -18 | 34.1

Sequence | folding enthalpy [1] [kcal/mol] | Tm [2] [°C]
GGAAGGGGAAACCCTTTC (.(((((....))))).) | -24.2 | 44.7
GGCTCCGAAAGGATCGCC ((((((....)))..))) | -21.7 | 47.2
GATCAGCCCGCTGATC ((((((....)))))) | -47.1 | 58.3
GACTGCGGAAACGCAGCC (.(((((....))))).) | -11.2 | 52
GTCAGGGGAAACCCCAAC ((..(((....)))..)) | -11.7 | 28.3
GGACGGACGAAAGTCTCC (((..(((....)))))) | -13.2 | 30.5
GTTGGTCGAAAGACAAC (((.(((....)))))) | -20.4 | 45.7
GTTACCGAAAGGTTCAAC ((((((....)))..))) | -8.36 | 25
CATGAGAAATCATG (((((....))))) | -13.9 | 43.9
GATCGTCTCCACGATC ((((((....)))))) | -38.1 | 53.7
GGGTCCGAAAGGATACCC ((((((....)))..))) | -20.1 | 50
GCTTTGCGAAAGCGTAGC (((..((....))..))) | -19.6 | 37.2
GGATAATCGAAAGATTCC (((..(((....)))))) | -14 | 27.6
GTGCTACCGAAAGGTCAC (((..(((....)))))) | -15.5 | 37
GCATCTCGAAAGAGTTGC (((.(((....))).))) | -33.9 | 50.6
GGCACGGCGAAAGCCGCC (((..(((....)))))) | -8.23 | 44.6
GGCCATCGAAAGATCGCC (((.(((....))).))) | -33.6 | 46.8
GCGTATGAACGC ((((....)))) | -18.9 | 52
GTACGGGGAAACCCACAC ((..(((....)))..)) | -16.3 | 30.4
GCCGGAGGAAACTCTGGC (((.(((....))).))) | -34.6 | 54.8
GCTCCCCGAAAGGGCAGC (((.(((....))).))) | -21 | 48
GCTGTTGGAAACGACAGC (((((.(....).))))) | -40.7 | 54.7
GATGTCGGAAACGATGTC ((..(((....)))..)) | -32.6 | 39.9

Reference: the array DNA melting data of Ke et al. (doi:10.1101/2024.01.08.574731)
